# Experimental data from ChEMBL document CHEMBL1129471, “Orally active squalene synthase inhibitors: bis((acyloxy)alkyl) prodrugs of the alpha-phosphonosulfonic acid moiety” (J Med Chem, 1996).
# Tests used:
# Format in all cases: functional
# Rattus norvegicus [1] = experiment: Compound was tested for inhibition of cholesterol biosynthesis in rats by oral dosing (po).
# Outline: (§1)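 Fasted rats, dosed orally or intravenously as the line states; the read-out is inhibition of cholesterol biosynthesis from acetate.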
# Rattus norvegicus [2] = experiment: Compound was tested for inhibition of cholesterol biosynthesis in rats by intravenous (iv) dose of 4 uM/Kg; outline: as §1
# Rattus norvegicus [3] = species on record: Rattus norvegicus; experiment: (§2) Esterase susceptibility was determined from the initial rate of aldehyde release upon incubation of the prodrug with homogenized rat small intestinal mucosa relative to compound 9
# Rattus norvegicus [4] = experiment: Compound was tested for inhibition of cholesterol biosynthesis in rats by oral dose of 28 uM/Kg; details: at 28 µmol/kg
# Rattus norvegicus [5] = experiment: Compound was tested for inhibition of cholesterol biosynthesis in rats by intravenous (iv) dosing.; outline: as §1
# Rattus norvegicus [6] = species on record: Rattus norvegicus; experiment: as §2; remark: listed apart in the source
# Outline: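 A rat intestinal mucosal esterase preparation was incubated with 200 μM prodrug in 20 mM Tris, pH 7.0, at 37 °C. Timed aliquots were quenched with 0.5 M sodium acetate, pH 3.8. Released aldehyde was measured colorimetrically with methylbenzothiazolinehydrazone/ferric chloride (A625) against an aldehyde standard curve. Initial rate is given as pmol aldehyde/min per esterase unit, normalised to a reference prodrug.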
# Rattus norvegicus [7] = experiment: Compound was tested for inhibition of cholesterol biosynthesis in rats by intravenous (iv) dose of 22 uM/Kg; outline: as §1
Compound,ED50 (Rattus norvegicus [1]) [µmol/kg],Relative esterase susceptibility (Rattus norvegicus [3]),ED50 (Rattus norvegicus [5]) [µmol/kg],other results
CCC(=O)OC(OP(=O)(OC(OC(=O)CC)C(C)C)C(CCCc1cccc(Oc2ccccc2)c1)S(=O)(=O)O)C(C)C (centres undefined),7.9,,,
CC(C)=CCC/C(C)=C/CC/C(C)=C/CCCC(P(=O)(OCOC(=O)CC1CCCCC1)OCOC(=O)CC1CCCCC1)S(=O)(=O)[O-].[K+] (centres undefined),4.1,0.49,,Inhibition (Rattus norvegicus [2]): -35%
CC(OC(=O)C(C)(C)C)OP(=O)(OC(C)OC(=O)C(C)(C)C)C(CCCc1cccc(Oc2ccccc2)c1)S(=O)(=O)[O-].[K+] (centres undefined),12.8,0.45,,
CCC(=O)OC(OP(=O)(OC(OC(=O)CC)C(C)C)C(CCC/C=C(\C)CC/C=C(\C)CCC=C(C)C)S(=O)(=O)[O-])C(C)C.[K+] (centres undefined),,1.1,,Inhibition (Rattus norvegicus [4]): -43%
CCCCCCC(=O)OCOP(=O)(OCOC(=O)CCCCCC)C(CCC/C=C(\C)CC/C=C(\C)CCC=C(C)C)S(=O)(=O)[O-].[K+] (centres undefined),14,6.5,0.18,
CC(C)=CCC/C(C)=C/CC/C(C)=C/CCCC(P(=O)(O)O)S(=O)(=O)O (centres undefined),16.5,,0.25,
CC(OC(=O)C(C)C)OP(=O)(OC(C)OC(=O)C(C)C)C(CCCc1cccc(Oc2ccccc2)c1)S(=O)(=O)O (centres undefined),10.1,,,
CC(C)(C)C(=O)OCOP(=O)(OCOC(=O)C(C)(C)C)C(CCCc1cccc(Oc2ccccc2)c1)S(=O)(=O)[O-].[K+] (centres undefined),3.5,15,1.7,
CC(C)=CCC/C(C)=C/CC/C(C)=C/CCCC(P(=O)(OCOC(=O)C(C)C)OCOC(=O)C(C)C)S(=O)(=O)[O-].[K+] (centres undefined),18.8,,1.7,Relative esterase susceptibility (Rattus norvegicus [6]): 8.1
CC(C)=CCC/C(C)=C/CC/C(C)=C/CCCC(P(=O)(OCOC(=O)C(C)(C)C)OCOC(=O)C(C)(C)C)S(=O)(=O)[O-].[K+] (centres undefined),3.9,1,,Inhibition (Rattus norvegicus [7]): -40%
CCC(=O)OC(C)OP(=O)(OC(C)OC(=O)CC)C(CCC/C=C(\C)CC/C=C(\C)CCC=C(C)C)S(=O)(=O)[O-].[K+] (centres undefined),11.6,1.7,7,
CCC(=O)OC(C)OP(=O)(OC(C)OC(=O)CC)C(CCCc1cccc(Oc2ccccc2)c1)S(=O)(=O)[O-].[K+] (centres undefined),12.6,17,,
CC(C)C(=O)OC(OP(=O)(OC(OC(=O)C(C)C)C(C)C)C(CCCc1cccc(Oc2ccccc2)c1)S(=O)(=O)[O-])C(C)C.[K+] (centres undefined),,,,Inhibition (Rattus norvegicus [4]): -45%
CCC(=O)OC(CC)OP(=O)(OC(CC)OC(=O)CC)C(CCCc1cccc(Oc2ccccc2)c1)S(=O)(=O)O (centres undefined),10.9,,,
CC(C)=CCC/C(C)=C/CC/C(C)=C/CCCC(P(=O)(OC(C)OC(=O)C(C)(C)C)OC(C)OC(=O)C(C)(C)C)S(=O)(=O)[O-].[K+] (centres undefined),,0.2,,Inhibition (Rattus norvegicus [4]): -35%
CC(C)=CCC/C(C)=C/CC/C(C)=C/CCCC(P(=O)(OC(C)OC(=O)c1ccccc1)OC(C)OC(=O)c1ccccc1)S(=O)(=O)[O-].[K+] (centres undefined),,0.21,,Inhibition (Rattus norvegicus [4]): -33%
O=P(O)(O)C(CCCc1cccc(Oc2ccccc2)c1)S(=O)(=O)O (centres undefined),19.5,,0.2,
CC(C)=CCC/C(C)=C/CC/C(C)=C/CCCC(P(=O)(OCOC(=O)c1ccccc1)OCOC(=O)c1ccccc1)S(=O)(=O)[O-].[K+] (centres undefined),15,1.5,1.5,
